Laboratory results: ChEMBL document CHEMBL4406881, “Design, synthesis and biological evaluation of benzoylacrylic acid shikonin ester derivatives as irreversible dual inhibitors of tubulin and EGFR” (Bioorg Med Chem, 2019)

How the values were obtained:
[1] = Cytotoxicity against human LO2 cells assessed as reduction in cell viability after 24 hrs by MTT assay; assay type: cell-based, L02
Procedure, shortened: (§1)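 MTT colorimetric assay. Cells in log phase in medium with 10% FBS were seeded at 10⁴ cells/well and left overnight at 37 °C, 5% CO₂ to reattach. Compounds were added at 0.1, 1, 10 and 100 μM in 10% FBS for 24 h. IC50 reported as mean ± SD of three independent experiments.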

HeLa = assay: Antiproliferative activity against human HeLa cells assessed as reduction in cell viability after 24 hrs by MTT assay; assay type: functional, cell-based; procedure, shortened: as §1
MCF7 = assay: Antiproliferative activity against human MCF7 cells assessed as reduction in cell viability after 24 hrs by MTT assay; assay type: functional, cell-based; conditions: MCF7, 24 h; procedure, shortened: as §1
NCI-H460 = assay: Antiproliferative activity against human H460 cells assessed as reduction in cell viability after 24 hrs by MTT assay; assay type: functional, cell-based; conditions: NCI-H460, 24 h; procedure, shortened: as §1
NCI-H1975 = assay: Antiproliferative activity against human NCI-H1975 cells assessed as reduction in cell viability after 24 hrs by MTT assay; assay type: functional, cell-based; conditions: NCI-H1975, 24 h; procedure, shortened: as §1
A549 [2] = assay: Induction of apoptosis in human A549 cells assessed as low mitochondrial membrane potential after 20 mins by JC-1 staining-based flow cytometric analysis (reference value: 6.3%); assay type: functional
A549 [3] = assay: Induction of apoptosis in human A549 cells assessed as high mitochondrial membrane potential after 20 mins by JC-1 staining-based flow cytometric analysis (reference value: 90.6%); assay type: functional
Tubulin (Homo sapiens) = Tubulin (Homo sapiens) (UniProt P68371+Q9H4B7+P0DPH7+P68366+Q13509+Q71U36+P04350+Q3ZCM7+P07437+P68363+Q9BQE3+Q6PEY2+Q13885+Q9BVA1+Q9BUF5); assay: Inhibition of microtubule polymerization in human A549 cells assessed as polymerized tubulin expression at 1 uM after 24 hrs by immuno blot analysis; assay type: cell-based
A549 [4] = assay: Antiproliferative activity against human A549 cells assessed as reduction in cell viability after 24 hrs by MTT assay; assay type: functional, cell-based; conditions: A549, 24 h
[5] = molecular target: T1, Epidermal growth factor receptor (Homo sapiens, UniProt P00533); assay: Inhibition of C-terminal His-tagged N-terminal GST-tagged human EGFR (668 to 1210 residues) expressed in baculovirus infected Sf9 cells after 30 mins in presence of gamma-[32p-ATP] binding assay
[6] = Toxicity in ip dosed Balb/c mouse xenografted with human A549 cells assessed as reduction in body weight at 2 mg/kg, ip administered once every two days for 32 days and measured for every 2 days; assay type: organism-based; conditions: in vivo
Procedure, shortened: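 Female BALB/c nude mice (5-6 weeks) received 6×10^6 A549 cells s.c. in the flank. After two weeks (tumours ~90 mm³) they were split into 5 groups (n = 8). Dosing was 2 or 4 mg/kg, dissolved in DMSO, i.p. once every two days for 16 doses; DMSO vehicle served as control. Body weight and tumour volume (L×S²/2) were recorded every two days; mice were killed at day 32.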

[7] = molecular target: T1, Epidermal growth factor receptor; assay: Potency index, ratio of shi-konin IC50 to compound IC50 for inhibition of C-terminal His-tagged N-terminal GST-tagged human EGFR (668 to 1210 residues) expressed in baculovirus infected Sf9 cells after 30 mins in presence of gamma-[32p-ATP] binding assay

T1 sequence (P00533 whole entry, the tested form may be a part): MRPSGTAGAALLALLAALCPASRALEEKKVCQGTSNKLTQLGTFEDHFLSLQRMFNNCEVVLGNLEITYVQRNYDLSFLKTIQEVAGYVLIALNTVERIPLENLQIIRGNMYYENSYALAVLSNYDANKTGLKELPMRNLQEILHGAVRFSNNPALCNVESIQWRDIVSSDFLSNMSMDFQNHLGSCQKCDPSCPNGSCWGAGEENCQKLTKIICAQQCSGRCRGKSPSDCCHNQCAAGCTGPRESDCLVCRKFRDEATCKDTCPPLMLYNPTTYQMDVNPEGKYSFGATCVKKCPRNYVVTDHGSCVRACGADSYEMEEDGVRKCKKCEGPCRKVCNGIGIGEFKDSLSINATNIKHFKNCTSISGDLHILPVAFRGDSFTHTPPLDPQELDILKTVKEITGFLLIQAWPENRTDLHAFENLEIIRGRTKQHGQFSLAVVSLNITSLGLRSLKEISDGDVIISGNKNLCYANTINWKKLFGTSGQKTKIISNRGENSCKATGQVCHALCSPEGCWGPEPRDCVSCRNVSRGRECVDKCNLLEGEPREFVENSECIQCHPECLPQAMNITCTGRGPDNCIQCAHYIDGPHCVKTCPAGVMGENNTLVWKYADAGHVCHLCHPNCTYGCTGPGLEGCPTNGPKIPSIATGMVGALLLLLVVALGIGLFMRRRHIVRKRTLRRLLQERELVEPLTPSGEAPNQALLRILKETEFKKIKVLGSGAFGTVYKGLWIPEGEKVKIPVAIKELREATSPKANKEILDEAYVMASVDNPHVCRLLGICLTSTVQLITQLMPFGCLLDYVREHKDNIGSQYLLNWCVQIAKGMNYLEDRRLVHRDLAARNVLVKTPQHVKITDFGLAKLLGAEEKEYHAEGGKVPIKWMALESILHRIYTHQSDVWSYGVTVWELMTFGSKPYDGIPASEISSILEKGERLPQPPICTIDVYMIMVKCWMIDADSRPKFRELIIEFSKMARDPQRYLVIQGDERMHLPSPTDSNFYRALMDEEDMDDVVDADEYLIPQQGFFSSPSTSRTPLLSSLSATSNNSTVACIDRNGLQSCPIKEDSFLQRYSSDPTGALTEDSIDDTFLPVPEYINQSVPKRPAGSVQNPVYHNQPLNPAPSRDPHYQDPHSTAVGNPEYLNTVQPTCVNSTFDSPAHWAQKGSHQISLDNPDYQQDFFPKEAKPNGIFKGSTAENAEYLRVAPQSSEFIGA

Row | SMILES | CC50 at 24 h [1] [µM] | IC50 (HeLa) [µM] | IC50 (MCF7) [µM] | IC50 (NCI-H460) [µM] | IC50 (NCI-H1975) [µM] | Activity (A549 [2]) [%] | Activity (A549 [3]) [%] | fold change (FC) (Tubulin (Homo sapiens)) | IC50 (A549 [4]) [µM] | IC50 [5] [µM] | Activity [6] | Ratio IC50 [7]
1 | CN(C)C/C=C/C(=O)Nc1cc2c(Nc3ccc(F)c(Cl)c3)ncnc2cc1O[C@H]1CCOC1 [AFATINIB] | 25.3 | 6.39 | 7.62 | 6.14 | 5.55 | – | – | – | – | – | – | –
2 | N#CC(C#N)=NNc1cccc(Cl)c1 [CARBONYL CYANIDE M-CHLOROPHENYLHYDRAZONE] | – | – | – | – | – | 67.9 | 26.5 | – | – | – | – | –
3 | CC(=O)O[C@H]1C(=O)[C@@]2(C)[C@H]([C@H](OC(=O)c3ccccc3)[C@]3(O)C[C@H](OC(=O)[C@H](O)[C@@H](NC(=O)c4ccccc4)c4ccccc4)C(C)=C1C3(C)C)[C@]1(OC(C)=O)CO[C@@H]1C[C@@H]2O | – | – | – | – | – | – | – | 0.82 | – | – | – | –
4 | CC(C)=CC[C@@H](OC(=O)/C=C\C(=O)c1ccc(C)cc1F)C1=CC(=O)c2c(O)ccc(O)c2C1=O | > 100 | 15.1 | 6.64 | 13.6 | 9.56 | – | – | – | 12.6 | 0.12 | – | –
5 | CC(C)=CC[C@@H](OC(=O)/C=C\C(=O)c1ccc(Cl)cc1)C1=CC(=O)c2c(O)ccc(O)c2C1=O | > 100 | 11.4 | 9.62 | 11.7 | 11.8 | – | – | – | 8.52 | 0.0325 | – | –
6 | CC(C)=CC[C@@H](OC(=O)/C=C\C(=O)c1ccc(C)c(Br)c1)C1=CC(=O)c2c(O)ccc(O)c2C1=O | > 100 | 17.2 | 14.3 | 4.21 | 22.5 | – | – | – | 15.4 | > 0.15 | – | –
7 | CC(C)=CC[C@@H](O)C1=CC(=O)c2c(O)ccc(O)c2C1=O [SHIKONIN] | 12.2 | 7.84 | 9.55 | 5.04 | 4.28 | – | – | – | 6.13 | 0.139 | Toxic | –
8 | CC(C)=CC[C@@H](OC(=O)/C=C\C(=O)c1cc(F)ccc1C)C1=CC(=O)c2c(O)ccc(O)c2C1=O | 93.5 | 14.2 | 10.1 | 8.35 | 7.26 | – | – | – | 13.4 | 0.0234 | – | 6
9 | CC(C)=CC[C@@H](OC(=O)/C=C\C(=O)c1ccccc1)C1=CC(=O)c2c(O)ccc(O)c2C1=O | > 100 | 17.6 | 19.4 | 4.59 | 10.3 | – | – | – | 7.51 | > 0.15 | – | –
10 | CC(C)=CC[C@@H](OC(=O)/C=C\C(=O)c1ccc(Br)cc1)C1=CC(=O)c2c(O)ccc(O)c2C1=O | > 100 | 8.02 | 9.31 | 6.51 | 13.3 | – | – | – | 9.19 | 0.12 | – | –
11 | CC(C)=CC[C@@H](OC(=O)/C=C\C(=O)c1ccc(C)cc1)C1=CC(=O)c2c(O)ccc(O)c2C1=O | 64.2 | 8.96 | 9.14 | 11.4 | 10.2 | – | – | – | 9.72 | 0.0452 | – | –
12 | CC(C)=CC[C@@H](OC(=O)/C=C\C(=O)c1ccc(C)cc1C)C1=CC(=O)c2c(O)ccc(O)c2C1=O | > 100 | 18.6 | 7.89 | 9.17 | 16.6 | – | – | – | 10.2 | > 0.15 | – | –
13 | CC(C)=CC[C@@H](OC(=O)/C=C\C(=O)c1ccc(C)cc1Cl)C1=CC(=O)c2c(O)ccc(O)c2C1=O | > 100 | 10.1 | 6.63 | 8.16 | 9.56 | – | – | – | 6.23 | 0.105 | – | –
14 | CC(C)=CC[C@@H](OC(=O)/C=C\C(=O)c1ccc(C)c(F)c1)C1=CC(=O)c2c(O)ccc(O)c2C1=O | > 100 | 8.27 | 7.68 | 10.1 | 7.25 | – | – | – | 9.39 | 0.107 | – | –
15 | CC(C)=CC[C@@H](OC(=O)/C=C\C(=O)c1ccc(C)c(C)c1)C1=CC(=O)c2c(O)ccc(O)c2C1=O | 88.4 | 10.1 | 14.3 | 11.3 | 15.7 | – | – | – | 9.12 | 0.119 | – | –
16 | CCc1ccc(C(=O)/C=C\C(=O)O[C@H](CC=C(C)C)C2=CC(=O)c3c(O)ccc(O)c3C2=O)cc1 | 92.4 | 15.2 | 9.37 | 16.4 | 12.4 | – | – | – | 14.5 | 0.0508 | – | –
17 | CC(C)=CC[C@@H](OC(=O)/C=C\C(=O)c1cc(C)ccc1C)C1=CC(=O)c2c(O)ccc(O)c2C1=O | 78.1 | 10.2 | 5.28 | 13.2 | 10.2 | – | – | – | 13.1 | > 0.15 | – | –
18 | CC(C)=CC[C@@H](OC(=O)/C=C\C(=O)c1cc(Cl)ccc1C)C1=CC(=O)c2c(O)ccc(O)c2C1=O | 83.3 | 9.34 | 18.6 | 10.3 | 18.3 | – | – | – | 13.2 | 0.146 | – | –
